Measured values from different studies.
Each line is one published result; the experiments were not run side by side.
Target: Dual specificity protein kinase CLK1 (CLK1, Homo sapiens, UniProt P49759)

SMILES | test | setting | quantity | result
O=C(NC[C@@H]1[C@H]2CN(C(=O)OCc3cc(C(F)(F)F)cc(C(F)(F)F)c3)C[C@@H]12)c1ccc2[nH]nnc2c1 | cell-free assay, competition with immobilised ligand | 1 µM | remaining binding | 87%
CN1CC(Oc2cnc(C#N)cc2-c2ccn3nc(NC(=O)C4CC4)cc3c2)C1 | enzyme activity, inhibitor | 1 µM | inhibition | -3%
O=C(NCc1ncc(C(F)(F)F)cc1Cl)c1ccc2c(c1)C1(CCS(=O)(=O)CC1)[C@H](C1CC1)N2S(=O)(=O)c1ccc(F)cc1 | cell-free assay, competition with immobilised ligand | 1 µM | remaining binding | 100%
COc1cc2ncnc(Nc3ccc(Oc4ccccc4)cc3C)c2cc1OC | enzyme activity, inhibitor | 1 µM | inhibition | 3%
O=C(O)[C@H]1[C@H](Cn2nnc3ccccc3c2=O)CC[C@@H]1C(=O)c1ccc(OCCC2CCOCC2)cc1 | cell-free assay, competition with immobilised ligand | 1 µM | remaining binding | 98%
CCCS(=O)(=O)Nc1ccc(F)c(C(=O)c2c[nH]c3ncc(-c4ccc(Cl)cc4)cc23)c1F | enzyme activity, inhibitor | 1 µM | inhibition | < 10%
C#Cc1cccc(Nc2ncnc3cc(OCCOC)c(OCCOC)cc23)c1 | cell-free assay | 0.5 µM | remaining signal | 107%
Cc1sc(C(=O)NC2COC2)cc1-n1cc(NC(=O)Nc2c(F)cccc2Cl)cn1 | enzyme activity, inhibitor | 10 µM | remaining activity | 98.4%
Nc1ncnc2occ(-c3ccc(NC(=O)Nc4cc(C(F)(F)F)ccc4F)cc3)c12 | cell-free assay, inhibitor | 20 µM | remaining signal | 0.65%
CC(=O)N1CCC(c2ccc(C(=O)NC(=N)N)cc2C(F)(F)F)CC1 | cell-free assay, competition with immobilised ligand | 1 µM | remaining binding | 100%
CCN(CC)CCNC(=O)c1c(C)[nH]c(/C=C2\C(=O)Nc3ccc(F)cc32)c1C | cell-free assay | 0.5 µM | remaining signal | 23.3%
O=C(O)c1cc(-c2ccc(C3CCNCC3)cc2)c2ccc(-c3ccc(C(F)(F)F)cc3)cc2c1 | cell-free assay, competition with immobilised ligand | 1 µM | remaining binding | 100%
CC(C)(C)c1nc2c(s1)c1nc(N)ncc1c1ccc(NS(=O)(=O)c3c(F)cccc3F)c(F)c12 | enzyme activity, inhibitor, radiometric | 1 µM | remaining activity | 91%
Cn1cncc1C1=CN(c2ncnc3[nH]cnc23)CCS1 | enzyme activity, inhibitor, radiometric | 2 µM | inhibition | 97.3%
Cc1cnc(NC2CCOCC2)nc1-n1cnc(C(=O)NC(CN)c2cc(F)cc(Cl)c2)c1 (stereo not shown) | enzyme activity, inhibitor, radiometric | 1 µM | remaining activity | 62%
CNCc1ccccc1-c1csc([C@H](C)Nc2nc(C)nc3cc(OC)c(OC)cc23)c1 | cell-free assay, competition with immobilised ligand | 1 µM | remaining binding | 95%
COc1cc(Cl)c(C(=O)N[C@@H](CN[C@H]2CC[C@@H](N)CC2)Cc2ccc(C#N)cc2)cc1-c1ccc(CN[C@H](C)c2ccc(C)cc2)o1 | enzyme activity, inhibitor | 1 µM | remaining activity | 91%
Cc1ccc(C(=O)Nc2ccc(CN3CCN(C)CC3)c(C(F)(F)F)c2)cc1C#Cc1cnc2cccnn12 | enzyme activity, inhibitor | 23.5 nM | remaining activity | 38%
COc1cc2c(Nc3ccc(Br)cc3F)ncnc2cc1OCC1CCN(C)CC1 | cell-free assay | 0.5 µM | remaining signal | 105%
O=C(Nc1cnn(-c2csc(C(=O)NC3COC3)c2)c1)Nc1c(F)cccc1Cl | enzyme activity, inhibitor | 5 µM | remaining activity | 74.9%
O=C1Nc2ccc(Cl)cc2C1=Cc1cc(Cl)c(O)c(Cl)c1 | cell-free assay | 0.5 µM | remaining signal | 85%
COc1cc(-c2cc(-c3ccc(N4CCNCC4)cc3)cnc2C)cc(OC)c1OC | enzyme activity, inhibitor | 1 µM | inhibition | 1%
